Only some compounds are listed: those with a hit (about 0.79% of all), similar ones and a draw of the others.
mIAP act – increases mouse intestinal alkaline phosphatase activity; muIAP, CDP-Star luminescence, 30 min; active compounds read high; 1 = vehicle-only enzyme signal, 0 = enzyme-free wells; activation factor at 10 µM; hit rate 0.24% among 330,000; AID 2805;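 active = activation factor of at least 2 at 20 µM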
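Assay system: mouse IAP enzyme; reagent: chemiluminescent substrate CDP-Star; dosing: test compounds delivered from DMSO solution; schedule: 30 min at room temperature; measured by: luminescence from enzymatic CDP-Star hydrolysis; controls: DMSO-only wells and no-enzyme negative control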
bIAP act – increases bovine intestinal alkaline phosphatase activity. purified bovine IAP, CDP-star luminescence, 30 min; active compounds read high; fold of DMSO-control signal, blank-subtracted. activation factor at 20 µM. hit rate 0.17% among 200,000;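 active = activation factor of 2 or more at 20 µM, a signal rise over negative controls twice the positive control's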
bIAP inh – intestinal alkaline phosphatase (bovine) inhibition; purified bovine IAP, CDP-star luminescence, 30 min; inhibition, % at 20 µM; 190,000 tested, under 10 active; AID 1019;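 active = over 50% inhibition of intestinal alkaline phosphatase at 20 µM in the single-dose screen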
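System: Purified bovine intestinal alkaline phosphatase (IAP) enzyme | Input: IAP diluted 1/65,000,000 in the well | Also added: CDP-star chemiluminescent phosphatase substrate, 30 µM final | Dosing: 20 µM single dose | Times: Enzyme reaction for 30 min at room temperature | Detection: Luminescence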
hIAP inh – blocks human intestinal alkaline phosphatase; inhibition, % at 10 µM; AID 2544; hit rate 0.12% among 330,000; P09923; purified IAP, CDP-Star luminescence, 30 min;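 active = inhibition reaching a set limit with compound at 10 µM in the primary screen, cut at about 35% in these data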;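 also: plate controls were DMSO wells with enzyme for no effect and no-enzyme buffer wells for full effect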
Target sequence (P09923 whole entry, looked up): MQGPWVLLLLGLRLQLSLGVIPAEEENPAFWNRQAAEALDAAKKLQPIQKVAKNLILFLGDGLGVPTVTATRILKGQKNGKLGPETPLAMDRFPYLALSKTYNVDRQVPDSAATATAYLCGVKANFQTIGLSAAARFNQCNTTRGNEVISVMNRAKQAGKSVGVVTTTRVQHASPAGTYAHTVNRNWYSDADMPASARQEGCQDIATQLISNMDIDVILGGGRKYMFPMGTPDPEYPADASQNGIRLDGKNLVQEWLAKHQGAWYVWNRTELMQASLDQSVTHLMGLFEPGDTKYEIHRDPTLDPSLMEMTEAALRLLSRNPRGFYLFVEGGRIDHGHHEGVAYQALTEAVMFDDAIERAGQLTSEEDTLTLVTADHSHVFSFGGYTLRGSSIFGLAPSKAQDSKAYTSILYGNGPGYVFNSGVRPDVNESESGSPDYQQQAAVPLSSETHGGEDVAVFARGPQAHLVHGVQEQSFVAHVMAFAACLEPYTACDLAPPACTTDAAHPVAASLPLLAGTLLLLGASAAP
mIAP block – blocks mouse intestinal alkaline phosphatase; purified mouse IAP, CDP-Star luminescence, 30 min; inhibition, % at 10 µM; hit rate 0.2% among 330,000;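 active = inhibition of at least 40% at 10 µM in the primary screen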;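 also: plate controls were DMSO with enzyme for no effect and no enzyme wells for full effect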
hIAP activ – human IAP activation; P09923; purified human IAP, CDP-Star luminescence, 30 min; active compounds read high; 1 = vehicle-only enzyme, 0 = enzyme-free background; activation factor at 10 µM; hit rate 0.16% among 330,000;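 active = activation factor of the enzyme at least 2-fold when tested at 20 µM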
hIAP act confirm – human IAP activation confirmation | shares compounds with hIAP activ | activation (%Activity, negative = activation), % at 8.3 µM | purified IAP, CDP-Star luminescence, 30 min; active compounds read low | hit rate 10% among 880;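 active = at least twofold enzyme activation in any of six single-dose repeats, which the averaged readout prints as negative percent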
mIAP inh conf – mouse IAP inhibition confirmation. shares compounds with mIAP block. purified mouse IAP, CDP-Star luminescence, 30 min. inhibition, % at 10 µM. hit rate 4.7% among 11,000. AID 434971;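 active = inhibition of at least 40% at 10 µM in either of the two replicates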;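 also: plate controls were DMSO wells with enzyme for no effect and buffer wells lacking enzyme for full effect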
* marks the source's active call; other numbers are inactive results; i = inactive; nt = no result given.

SMILES | mIAP act | bIAP act | bIAP inh | hIAP inh | mIAP block | hIAP activ | hIAP act confirm | mIAP inh conf
O=C(NN1C(=O)/C(=C/c2cccc(O)c2)SC1=S)c1ccccc1O | 0.617 | nt | nt | -63.4 | 38.3 | 1.63 | nt | nt
CN(CCOc1ccc(Cl)cc1)C(=O)Cc1ccc(S(=O)(=O)N2CCOCC2)s1 | 1.04 | nt | nt | -1.6 | -3.7 | 1.02 | nt | nt
O=C(CCCc1ccccc1)Nc1ccnn1C1CCN(Cc2ccccn2)CC1 | 1.02 | nt | nt | -17.5 | -2.3 | 1.18 | nt | nt
Cc1ccccc1OCC(=O)Nc1cc(S(=O)(=O)N2CCCCC2)ccc1N1CCN(C)CC1 | 0.89 | 1 | -3.4 | -0.9 | 11.0 | 1.01 | nt | nt
c1ccc(Cn2c(CNc3nc4ccccc4n3CCN3CCCCC3)nc3ccccc32)cc1 | 1.59 | 0.9 | 10.7 | -92.8 | -59.2 | 1.93 | nt | nt
O=C(Nc1ccc(Cl)cc1)C1CC(=O)n2c(nc3ccccc32)N1 (stereo unspecified) | 2.69* | 1 | 2.0 | -103.5 | -168.6 | 2.04* | -7.0 | -106.4
NC(=O)[C@H]1CC2(CC(c3cccc(NC(=O)[C@H]4CCC(=O)N4)c3)=NO2)CN1C(=O)c1cc([N+](=O)[O-])cc([N+](=O)[O-])c1 (stereo partly specified) | 1.03 | nt | nt | -6.3 | -2.8 | 1.06 | nt | nt
Cc1nc(-c2nnc(SCC(=O)Nc3cc(Cl)cc(Cl)c3)n2C)cs1 | 1.02 | nt | nt | 5.2 | -2.2 | 0.948 | nt | nt
Cc1ccc(C(=O)CSc2nc(C)cc(=O)[nH]2)cc1 | 1.05 | 1.1 | -7.6 | 4.4 | -4.7 | 0.956 | nt | nt
O=C1/C(=C\c2cccc(O)c2O)SC(=S)N1Cc1ccccc1 | 0.59 | nt | nt | 44.8* | 41.0* | 0.552 | 5.8 | 63.3*
O=C1NC(=O)/C(=C\c2ccc(O)cc2O)S1 | 0.292 | 0.5 | 48.3 | 84.5* | 70.8* | 0.155 | 2.9 | 85.3*
Cn1cc(S(=O)(=O)c2ccccc2)n(C)c1=O | 0.979 | 0.9 | 7.7 | 2.3 | 2.1 | 0.977 | nt | nt
O=C(Nc1ccc(Cl)c(Cl)c1)Nc1cc(S(=O)(=O)N2CCOCC2)ccc1N1CCCC1 | 3.12* | 0.8 | 24.6 | -42.6 | -212.0 | 1.43 | nt | -153.0
C=CCN=C(NC#N)SCCc1ccccc1 | 0.995 | 0.7 | 33.9 | -0.2 | 0.5 | 1 | nt | nt
COc1cc(/C=C(\C#N)C(=O)c2ccc(O)c(O)c2)cc(I)c1O | 0.173 | nt | nt | 51.1* | 82.7* | 0.489 | 40.4 | 83.4*
O=C(CN1C(=O)/C(=C/c2ccco2)SC1=S)Nc1ccc(O)c(C(=O)O)c1 | 0.254 | nt | nt | -22.6 | 74.6* | 1.23 | nt | 75.8*
CCN1/C(=C/c2ccc3cc(C)ccc3[n+]2CC)Sc2cc(C)c(C)cc21 | 0.834 | 0.3 | nt | 31.8 | 16.6 | 0.682 | nt | nt
Cc1ccc(-n2nc(C)c3c2OC(N)=C(C#N)C3c2ccncc2)cc1 (stereo unspecified) | 0.932 | 0.9 | 10.2 | 13.6 | 6.8 | 0.864 | nt | nt
O=C(Nc1ccc(Cl)cc1Cl)NC1CCN(S(=O)(=O)c2ccc(F)cc2)CC1 | 5.43* | nt | nt | -68.2 | -442.6 | 1.68 | nt | -116.3
COc1ccccc1C1CN(c2ccccc2)N=C1c1cccs1 (stereo unspecified) | 1.53 | 1.2 | -24.6 | 59.7* | -52.9 | 0.403 | -128.2* | nt
Nc1c(/C=C2/C=CC(=O)C(O)=C2)c(=O)nc2sc(CC(=O)N3CCCCC3)nn12 | 0.388 | nt | nt | 54.2* | 61.2* | 0.458 | 3.9 | 83.1*
O=C(CCC(=O)c1ccc(F)cc1)Nc1cccc(Br)c1 | 1.07 | nt | nt | -16.7 | -6.9 | 1.17 | nt | nt
c1ccc(CSc2nnc3ccc(-c4ccco4)nn23)nc1 | 0.981 | 1 | 1.8 | 6.1 | 1.9 | 0.939 | nt | nt
CCOc1cccc(CN2CCC(n3nccc3NC(=O)CCCc3ccccc3)CC2)c1 | 2.38* | nt | nt | -246.0 | -137.9 | 3.46* | -9.6 | -130.2
Nc1c(/C=C2/C=CC(=O)C(O)=C2)c(=O)nc2sc(CC(=O)N3CCCC3)nn12 | 0.417 | nt | nt | 47.7* | 58.3* | 0.523 | 17.1 | 78.3*
SMILES | mIAP act | bIAP act | bIAP inh | hIAP inh | mIAP block | hIAP activ | hIAP act confirm | mIAP inh conf
Cc1ccc(C)c(CN2CCC(CNC(=O)Nc3cccc(Cl)c3C)CC2)c1 | 5.45* | nt | nt | -66.0 | -444.9 | 1.66 | nt | -147.2
Cc1cccc(NC(=O)NCC2CCN(c3ccc(S(=O)(=O)N4CCOCC4)cc3)CC2)c1 | 3.51* | nt | nt | -108.4 | -251.4 | 2.08* | -19.6 | -155.7
O=C(CN1CCN(C(=O)N2CCCCC2)CC1)Nc1ccc(F)cc1 | 1.09 | 1 | -3.7 | -126.8 | -9.3 | 2.27* | -97.3* | nt
CCn1ncc(CN2CCC(C(=O)Nc3cccc(-c4cccc(F)c4)c3)CC2)c1C | 3.47* | nt | nt | -302.7 | -246.8 | 4.03* | -4.0 | -183.1
CCOP(=O)(OCC)C(NC(=O)Nc1ccc(Cl)c(Cl)c1)C(N)=O (stereo unspecified) | 1.12 | 0.4 | nt | 6.8 | -11.9 | 0.932 | nt | nt
O=C(NC(=S)NCc1ccccc1)c1cccs1 | 0.992 | nt | nt | 40.0* | 0.8 | 0.6 | 13.4 | nt
COc1cc(NC(=O)NCC2CCN(Cc3ccccc3Cl)CC2)cc(OC)c1OC | 4.01* | nt | nt | -158.1 | -301.1 | 2.58* | -142.3* | -147.5
CCOc1ccc(NC(=O)CN2C(=O)COc3ccc(S(=O)(=O)N4CCCCC4)cc32)cc1 | 1.06 | nt | nt | 5.5 | -5.6 | 0.945 | nt | nt
CN(CC(=O)NC(c1ccccc1)c1ccccc1)Cc1nc2ccccc2c(=O)[nH]1 | 2.09* | 2.5* | -149.3 | -122.4 | -108.6 | 2.22* | -6.5 | -170.6
COc1ccc(OC)c(NC(=O)CN2C(=O)NC(C)(c3ccc4c(c3)OCCO4)C2=O)c1 (stereo unspecified) | 0.907 | nt | nt | 0.1 | 9.3 | 0.999 | nt | nt
CC(=O)c1cccc(CN2CCC(n3nccc3NC(=O)CCCc3ccccc3)CC2)c1 | 1.1 | nt | nt | -23.4 | -10.3 | 1.23 | nt | nt
O=C(CN1C(=O)/C(=C/c2ccco2)SC1=S)NC1CCS(=O)(=O)C1 (stereo unspecified) | 0.423 | nt | nt | -15.5 | 57.7* | 1.16 | nt | 79.4*
COC(=O)c1[nH]c2ccccc2c1NC(=O)CN1CCCCCC1 | 0.958 | 1.2 | -17.1 | -6.8 | 4.2 | 1.07 | nt | nt
CC(C)n1cc(CN2CCC(C(=O)Nc3cccc(-c4cccc(Cl)c4)c3)CC2)cn1 | 5.95* | nt | nt | i | -495.1 | 8.78* | -96.7* | -296.6
CCN1/C(=C/C=C/c2sc3ccccc3[n+]2CC)Sc2ccccc21 | 0.517 | nt | nt | 37.4* | 48.3* | 0.626 | 6.6 | 50.9*
O=C(NCCc1ccc(Cl)cc1)c1ccc(Br)s1 | 0.996 | nt | nt | -0.1 | 0.4 | 1 | nt | nt
CC(C)(C)NC(=O)c1ccc2c(c1)C1C3CCC(C3)C1C(c1ccccc1)N2 (stereo unspecified) | 1.09 | 1 | 4.1 | 10.3 | -9.1 | 0.897 | nt | nt
N#C/C(=C\c1ccc(O)c(O)c1)C(=O)c1ccc(O)c(O)c1 | 0.134 | nt | nt | 37.4* | 86.6* | 0.626 | 74.3 | 86.5*
CCc1ccc(S(=O)(=O)/N=C2\C=C(NS(=O)(=O)c3ccccc3)C(=O)c3ccccc32)cc1 | 0.874 | nt | nt | 36.1* | 12.6 | 0.639 | -21.8 | nt
CC(=O)NC(CC(=O)N1CCN(C(C)=O)CC1)c1ccccc1 (stereo unspecified) | 1.07 | nt | nt | -19.8 | -7.3 | 1.2 | nt | nt
Cc1ccc(NCc2ccc([N+](=O)[O-])s2)cc1 | 0.94 | nt | nt | 36.8* | 6.0 | 0.632 | 26.1 | nt
